Laboratory results: ChEMBL document CHEMBL3414537, “Efficient synthesis and biological activity of Psammaplin A and its analogues as antitumor agents” (Eur J Med Chem, 2015)
Activity calls are given as the source filed them. The rule behind the calls is not given here.

Tests used:
A549 [1] = experiment: Cytotoxicity against human A549 cells by SRB assay; assay type: functional, cell-based
How it was run: (§1)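 Cells at 3.5 × 10^4 cells/mL in RPMI 1640 with 10% heat-inactivated FBS were exposed to a range of concentrations for 72 h. They were then TCA-fixed (10%) and stained with sulforhodamine B. Growth is expressed as % of solvent-treated control, and IC50 is obtained by non-linear regression. Means of ≥3 experiments.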

[2] = Cytotoxicity against human HCT116 cells by SRB assay; assay type: functional, cell-based; details: HCT-116; how it was run: as §1
[3] = target: T1, Histone deacetylase (Homo sapiens) (UniProt Q13547+O15379+Q9UBN7+Q92769+Q9UQL6+Q8WUI4+Q9BY41+Q96DB2+P56524+Q9UKV0+Q969S8); experiment: Inhibition of HDAC in human A549 cells at 1.6 uM after 24 hrs by fluorescence assay; assay type: cell-based
A549 [4] = experiment: Antitumor activity against human A549 cells xenografted in athymic BALB/c nu/nu mouse assessed as reduction in tumor weight at 30 mg/kg, ip administered thrice a week measured after 35 days relative to vehicle-treated control; assay type: functional, organism-based; parameters: dose 30 mg/kg
How it was run: (§2)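 Male BALB/c nu/nu mice (6 weeks) were implanted s.c. in the right flank with 1 × 10^7 A549 cells. Dosing started at tumor volume 50–60 mm3, with 6 mice per group. Treatment was 15 or 30 mg/kg i.p. three times weekly in 0.05% Tween-80/0.9% NaCl, with vehicle and paclitaxel 5 mg/kg controls. Tumor volume was followed to day 35, and end-point tumors were weighed.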

[5] = target: T1, Histone deacetylase (Homo sapiens); experiment: Inhibition of HDAC in human A549 cells assessed as increase in acetylated histone 3 expression level at 1.6 uM after 24 hrs by western blotting analysis; assay type: cell-based
How it was run: (§3)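 After 24 h exposure (0.2–1.6 µM), A549 lysates were prepared in Tris-HCl pH 6.8/4% SDS buffer with protease and phosphatase inhibitors at 4 °C. Equal protein was separated by SDS-PAGE and transferred to PVDF. Membranes were blocked in 5% BSA/TBS-Tween for 2 h, incubated with primary antibody overnight at 4 °C, then HRP secondary for 1 h, with chemiluminescent detection.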

A549 [6] = experiment: Antiproliferative activity against human A549 cells assessed as shrunken and sharp shape at 0.4 uM after 24 hrs by phase contrast microscopy; assay type: functional, cell-based
How it was run: (§4)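 A549 cells (RPMI 1640, 10% heat-inactivated FBS, 37 °C, 5% CO2) exposed to 0.2–1.6 µM for 24 h; TSA 0.4 µM run alongside. Cell shape examined by phase-contrast microscopy.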

[7] = target: T1, Histone deacetylase (Homo sapiens); experiment: Inhibition of HDAC in human A549 cells assessed as increase in acetylated histone 3 expression level after 24 hrs by western blotting analysis; assay type: cell-based; how it was run: as §3
A549 [8] = experiment: Antitumor activity against human A549 cells xenografted in athymic BALB/c nu/nu mouse assessed as tumor growth inhibition at 15 mg/kg, ip administered thrice a week measured after 35 days relative to vehicle-treated control; assay type: functional; details: 840 h, route intraperitoneal, read-out: TGI; how it was run: as §2
Mus musculus = experiment: Toxicity in athymic BALB/c nu/nu mouse xenografted with human A549 cells assessed as change in body weight at 15 to 30 mg/kg, ip administered thrice a week measured after 35 days relative to vehicle-treated control; assay type: organism-based; parameters: dose 15-30 mg/kg, route intraperitoneal; details: in vivo, 840 h
A549 [9] = experiment: Induction of phosphorylated ERK level in human A549 cells after 24 hrs by Western blotting analysis; assay type: cell-based; how it was run: as §3
A549 [10] = experiment: Antitumor activity against human A549 cells xenografted in athymic BALB/c nu/nu mouse assessed as change in cell number in edge or peripheral region of tumor at 15 to 30 mg/kg, ip administered thrice a week measured after 35 days by immunohistochemical analysis relative to vehicle-treated control; assay type: functional, organism-based
How it was run: (§5)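 In the A549 nude-mouse xenograft (15 or 30 mg/kg i.p. thrice weekly, vehicle control), end-point tumor sections were incubated overnight at 4 °C with Ki-67 antibody. Detection used an HRP polymer system with hematoxylin-eosin counterstain, and sections were imaged by light microscopy.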

A549 [11] = experiment: Antitumor activity against human A549 cells xenografted in athymic BALB/c nu/nu mouse assessed as reduction in tumor weight at 15 to 30 mg/kg, ip administered thrice a week measured after 35 days relative to vehicle-treated control; assay type: functional, organism-based; how it was run: as §2
A549 [12] = experiment: (§6) Antitumor activity against human A549 cells xenografted in athymic BALB/c nu/nu mouse assessed as change in cell number in central region of tumor at 15 to 30 mg/kg, ip administered thrice a week measured after 35 days by immunohistochemical analysis relative to vehicle-treated control; assay type: functional, organism-based; how it was run: as §5
A549 [13] = experiment: Antiproliferative activity against human A549 cells assessed as morphological changes after 24 hrs by phase contrast microscopy; assay type: functional, cell-based; how it was run: as §4
[14] = target: T1, Histone deacetylase (Homo sapiens); experiment: Inhibition of HDAC in human A549 cells after 24 hrs by fluorescence assay; assay type: cell-based
A549 [15] = experiment: Antiproliferative activity against human A549 cells assessed as shrunken and sharp shape at 1.6 uM after 24 hrs by phase contrast microscopy; assay type: functional, cell-based; how it was run: as §4
A549 [16] = experiment: as §6, with “inhibition of Ki-67 expression” for “change in cell number”, “central and edge” for “central”; assay type: functional, organism-based; how it was run: as §5
A549 [17] = experiment: Antitumor activity against human A549 cells xenografted in athymic BALB/c nu/nu mouse assessed as tumor growth inhibition at 30 mg/kg, ip administered thrice a week measured after 35 days relative to vehicle-treated control; assay type: functional; details: 840 h, route intraperitoneal, read-out: TGI; how it was run: as §2
A549 [18] = experiment: Induction of phosphorylated AKT level in human A549 cells after 24 hrs by Western blotting analysis; assay type: cell-based; how it was run: as §3

| SMILES | IC50 (A549 [1]) | IC50 [2] | further results |
| --- | --- | --- | --- |
| O=C(NCCSSCCNC(=O)/C(Cc1cc(Cl)cc(Cl)c1Cl)=N/O)/C(Cc1cc(Cl)cc(Cl)c1Cl)=N\O | 5.09 µM | 4.23 µM | – |
| O=C(NCCCCl)/C(Cc1ccc(OCc2ccccc2)cc1)=N\O | > 100 µM | > 100 µM | – |
| O=C(NCCSSCCNC(=O)/C(Cc1ccc(O)c(Br)c1)=N/O)/C(Cc1ccc(O)c(Br)c1)=N/O [PSAMMAPLIN A] | 1.18 µM | 1.62 µM | inhibition [3]: Active; Activity (A549 [4]): Active; inhibition [5]: Active |
| CC(/C=C/C(=O)NO)=C\[C@@H](C)C(=O)c1ccc(N(C)C)cc1 | – | – | Activity (A549 [6]): Active |
| Cc1ccc(C/C(=N/O)C(=O)NCCSSCCNC(=O)/C(Cc2ccc(C)cc2)=N/O)cc1 | 6.09 µM | 5.63 µM | – |
| CCCOc1ccc(C/C(=N/O)C(=O)NCCSSCCNC(=O)/C(Cc2ccc(OCCC)cc2)=N/O)cc1 | 13.5 µM | 15.5 µM | – |
| O=C(NCCSSCCNC(=O)/C(Cc1ccc(OC2CCCC2)cc1)=N/O)/C(Cc1ccc(OC2CCCC2)cc1)=N\O | 1.4 µM | 5.34 µM | – |
| O=C(NCCSSCCNC(=O)/C(Cc1cc(Cl)cc(Cl)c1)=N/O)/C(Cc1cc(Cl)cc(Cl)c1)=N\O | 2.28 µM | 2.1 µM | – |
| CO/N=C(/Cc1ccc(OC)c(Br)c1)C(=O)NCCSSCCNC(=O)/C(Cc1ccc(OC)c(Br)c1)=N\OC | 9.2 µM | 10.7 µM | – |
| CCCCOc1ccc(C/C(=N/O)C(=O)NCCSSCCNC(=O)/C(Cc2ccc(OCCCC)cc2)=N/O)cc1 | 41.1 µM | 23.8 µM | – |
| O=C(NCCSSCCNC(=O)/C(Cc1ccc(Cl)cc1)=N/O)/C(Cc1ccc(Cl)cc1)=N\O | 2.58 µM | 2.03 µM | – |
| O=C(NCCSSCCNC(=O)/C(Cc1ccc([N+](=O)[O-])cc1)=N/O)/C(Cc1ccc([N+](=O)[O-])cc1)=N\O | 2.66 µM | 1.8 µM | – |
| O=C(NCCSSCCNC(=O)/C(Cc1c2ccccc2cc2ccccc12)=N\O)/C(Cc1c2ccccc2cc2ccccc12)=N\O | 18.5 µM | 28.4 µM | – |
| O=C(NCCSSCCNC(=O)/C(Cc1ccc(Cl)c(Cl)c1)=N/O)/C(Cc1ccc(Cl)c(Cl)c1)=N\O | 1.6 µM | 1.46 µM | – |
| O=C(NCCCCCCNC(=O)/C(Cc1ccc(OCc2ccccc2)cc1)=N\O)/C(Cc1ccc(OCc2ccccc2)cc1)=N\O | 20.1 µM | > 100 µM | – |
| CCOc1ccc(C/C(=N/O)C(=O)NCCSSCCNC(=O)/C(Cc2ccc(OCC)cc2)=N/O)cc1 | 1.37 µM | 1.61 µM | – |
| O=C(NCCSSCCNC(=O)/C(Cc1ccc(OCc2ccccc2)cc1)=N/O)/C(Cc1ccc(OCc2ccccc2)cc1)=N\O | 1.12 µM | 1.57 µM | – |
| O=C(NCCSSCCNC(=O)/C(Cc1ccc(Br)cc1)=N/O)/C(Cc1ccc(Br)cc1)=N\O | 5.89 µM | 7.24 µM | – |
| CO/N=C(/Cc1ccc(OC)cc1)C(=O)NCCSSCCNC(=O)/C(Cc1ccc(OC)cc1)=N\OC | > 100 µM | > 100 µM | – |
| O=C(NCCSSCCNC(=O)/C(Cc1ccc(Oc2ccccc2)cc1)=N/O)/C(Cc1ccc(Oc2ccccc2)cc1)=N\O | > 100 µM | 20.4 µM | – |
| O=C(NCCS)/C(Cc1ccc(OCc2ccccc2)cc1)=N\O | 40 µM | 85.1 µM | – |
| O=C(NCCSSCCNC(=O)/C(Cc1ccc2ccccc2c1)=N/O)/C(Cc1ccc2ccccc2c1)=N\O | 1.2 µM | 1.3 µM | inhibition [7]: Dose-dependent effect; inhibition in vivo at 15 mg/kg (A549 [8]): 30.4%; Activity (Mus musculus): Non-toxic; Activity (A549 [9]): Dose-dependent effect; Activity (A549 [10]): Active; Activity (A549 [11]): Active; Activity (A549 [12]): inactive; Activity (A549 [13]): Dose-dependent effect; Activity (A549 [1]): Dose-dependent effect; inhibition [14]: Dose-dependent effect; Activity (A549 [15]): Active; inhibition (A549 [16]): Active; inhibition in vivo at 30 mg/kg (A549 [17]): 47.6%; Activity (A549 [18]): Dose-dependent effect |
| CC(C)(C)c1ccc(C/C(=N/O)C(=O)NCCSSCCNC(=O)/C(Cc2ccc(C(C)(C)C)cc2)=N/O)cc1 | 1.78 µM | 1.67 µM | – |
| O=C(NCCSSCCNC(=O)/C(Cc1cccc2ccccc12)=N/O)/C(Cc1cccc2ccccc12)=N\O | > 100 µM | > 100 µM | – |
| O=C(NCCSSCCNC(=O)/C(Cc1ccccc1)=N/O)/C(Cc1ccccc1)=N\O | 6.55 µM | 6.22 µM | – |
| O=C(NCCSCCNC(=O)/C(Cc1ccc(OCc2ccccc2)cc1)=N\O)/C(Cc1ccc(OCc2ccccc2)cc1)=N\O | 2.5 µM | > 100 µM | – |
| COc1ccc(C/C(=N/O)C(=O)NCCSSCCNC(=O)/C(Cc2ccc(OC)cc2)=N/O)cc1 | 2.81 µM | 4.39 µM | – |
| O=C(NCCSSCCNC(=O)/C(Cc1ccc(F)cc1)=N/O)/C(Cc1ccc(F)cc1)=N\O | 3.5 µM | 3.78 µM | – |
| O=C(NCCCl)/C(Cc1ccc(OCc2ccccc2)cc1)=N\O | > 100 µM | > 100 µM | – |
